species: Mus musculus; test: Inhibition of LPS-induced TNFalpha release in […] macrophages after 16 hrs; assay type: functional; conditions: not given
In short: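 […] macrophages (10⁵ cells) given compound at 0.01–100 μM 30 min before LPS stimulation; 16 h incubation, then TNF measured in culture supernatants by ELISA. Mean ± S.D, n=3.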

Question: How did the Activity turn out when COc1ccc(N/N=C/c2ccc(O)c(F)c2)cc1 was run?
Answer: Dose-dependent effect

tested on: Mus musculus; test: Survival of CLP-induced BALB/c mouse at 4 mg/kg, ip after 3 days; assay type: functional; conditions: 72 h, route intraperitoneal
In short: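 Male Balb/C mice (~8 weeks) given cecal ligation with a single 22G puncture under ketamine/xylazine anaesthesia. Subcutaneous antibiotic and saline resuscitation were given right after surgery. Dosing was 4 mg/kg intraperitoneally in 20% DMSO/80% saline, started 24 h post-CLP and repeated twice daily on days 2 and 3. The vehicle group was handled the same way. Survival was scored with n=13 per group.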

Question: How did the survival at 4 mg/kg turn out when COc1ccc(N/N=C/c2ccc(O)c(F)c2)cc1 was run?
Answer: 65%

biological target: T1, Macrophage migration inhibitory factor (Homo sapiens, UniProt P14174); test: Inhibition of MIF tautomerase activity by spectrophotometric assay; conditions: not given
T1 sequence (P14174 whole entry): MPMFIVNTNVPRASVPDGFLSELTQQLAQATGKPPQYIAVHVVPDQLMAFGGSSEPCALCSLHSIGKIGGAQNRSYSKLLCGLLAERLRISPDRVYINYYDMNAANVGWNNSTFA

Question: For CCOC(=O)N/N=C/c1ccc(O)cc1, which IC50 is on record?
Answer: 43 µM

Question: How did the IC50 turn out when COc1ccc(N/N=C/c2ccc(O)c(Cl)c2)cc1 was run?
Answer: 0.22 µM

Question: Which IC50 does the source give for COC(=O)N/N=C/c1ccc(O)cc1 here?
Answer: 55 µM

Question: For CN/N=C/c1ccc(O)cc1, which IC50 is on record?
Answer: 43 µM

Question: How did the IC50 turn out when COc1ccc(N/N=C/c2ccc(O)c(Br)c2)cc1 was run?
Answer: 0.33 µM

Question: Which IC50 does the source give for COc1ccc(COC(=O)N/N=C/c2ccc(O)cc2)cc1 here?
Answer: 8 µM

Question: With CC(C)(C)OC(=O)N/N=C/c1ccc(O)cc1 as the compound, how does the IC50 read?
Answer: 5.5 µM

Question: CN(/N=C/c1ccc(O)cc1)c1ccccc1 was tested. Which IC50 did it give?
Answer: 300 µM

Question: Which IC50 does the source give for N/N=C/c1ccc(O)cc1 here?
Answer: > 500 µM

Question: For O=C(N/N=C/c1ccc(O)cc1)OCc1ccccc1, which IC50 is on record?
Answer: 10 µM

Question: COc1ccc(N/N=C/c2ccc(O)c(F)c2)cc1 was tested. Which IC50 did it give?
Answer: 0.13 µM

Question: For Oc1ccc(/C=N/Nc2ccccc2)cc1, which IC50 is on record?
Answer: 2.6 µM

Question: COc1ccc(N/N=C/c2ccc(O)cc2)cc1 was tested. Which IC50 did it give?
Answer: 0.48 µM

From ChEMBL document CHEMBL1144476, “Phenolic hydrazones are potent inhibitors of macrophage migration inhibitory factor proinflammatory activity and survival improving agents in sepsis” (J Med Chem, 2007)
